# Where “and” joins values, the source holds several entries; their conditions need not be identical. Identical values can stand only once. Calls of active or inactive are those of the source.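 How the source made its calls: active means inhibition of at least 50%, averaged over three replicate wells; inactive means inhibition below 50%.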
# Test system: HCV core protein (core106) dimerization, Hepatitis C virus
# Assay: HCV core106 dimerization inhibitors, late-stage follow-up, biochemical, AlphaScreen luminescence, single dose 15 µM, powder samples (AID 651576)
# Conditions: AlphaScreen GST/Flag-core106 dimerization, at 15 µM, stronger effect = higher value
# In short: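 material = HCV core106 dimerization between GST-tagged and Flag-tagged core106 proteins | medium = HEPES pH 7.5 with DTT and CHAPS | probe or stimulus = acceptor and donor beads at 20 µg/mL each | timing = protein preincubation 1 h at room temperature, 1 h per bead step | technique = AlphaScreen luminescence | evaluation = percent signal inhibition relative to uninhibited control wells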
row,SMILES,inhibition
1,Cc1ccc(Cc2c(C)nc3nc(SCC(=O)NC4CCN(C(=O)CSc5nc6nc(C)c(Cc7ccc(C)cc7)c(C)n6n5)CC4)nn3c2C)cc1,80%
2,Cc1ccc(Cc2c(CCc3ccccc3)nc3nc(SC(Cc4ccccc4)C(=O)NCCN4CCOCC4)nn3c2C)cc1 (configuration not stated),85%
3,Cc1ccc(Cc2c(C)nc3nc(SCC(=O)NCCCCNC(=O)CSc4nc5nc(C)c(Cc6ccc(C)cc6)c(C)n5n4)nn3c2C)cc1,88%
4,Cc1ccc(Cc2c(C)nc3nc(SCC(=O)NCCCCCNC(=O)CSc4nc5nc(C)c(Cc6ccc(C)cc6)c(C)n5n4)nn3c2C)cc1,78%
5,Cc1nc2nc(SCC(=O)N(C)CCN3CCOCC3)nn2c(C)c1Cc1ccc(Br)cc1,12% (inactive)
6,Cc1ccc(Cc2c(C)nc3nc(SCC(=O)NCCN4CCCN(C(=O)OC(C)(C)C)CC4)nn3c2C)cc1,< 50% (inactive)
7,Cc1ccc(Cc2c(C)nc3nc(SCC(=O)NCCNC(=O)CSc4nc5nc(C)c(Cc6ccc(C)cc6)c(C)n5n4)nn3c2C)cc1,52%
8,Cc1ccc(Cc2c(C)nc3nc(SCC(=O)N(C)C)nn3c2C)cc1,51%
9,Cc1nc2nc(SCC(=O)N3CCN(C(=O)CSc4nc5nc(C)c(Cc6ccc(Br)cc6)c(C)n5n4)CC3)nn2c(C)c1Cc1ccc(Br)cc1,25% (inactive)
10,Cc1ccc(Cc2c(C)nc3nc(SCC(=O)NCCN4CCN(C(=O)OC(C)(C)C)CC4)nn3c2C)cc1,51%
11,Cc1cccc(Cc2c(C)nc3nc(SCC(=O)NC4CCN(C(=O)CSc5nc6nc(C)c(Cc7cccc(C)c7)c(C)n6n5)C4)nn3c2C)c1 (configuration not stated),80%
12,Cc1ccc(Cc2c(C)nc3nc(SCC(=O)N4CCOCC4)nn3c2C)cc1,13% (inactive)
13,Cc1ccc(Cc2c(C)nc3nc(SCC(=O)N4CCN(Cc5ccc(F)cc5)CC4)nn3c2C)cc1,10% (inactive)
14,Cc1ccc(Cc2c(C)nc3nc(SCC(=O)NCCC4CCOCC4)nn3c2C)cc1,< 50% (inactive)
15,Cc1ccc(Cc2c(C)nc3nc(SCC(=O)N4CCNCC4)nn3c2C)cc1,42% (inactive)
16,Cc1ccc(Cc2c(C)nc3nc(SCC(=O)N4C[C@@H]5C[C@H]4CN5C(=O)CSc4nc5nc(C)c(Cc6ccc(C)cc6)c(C)n5n4)nn3c2C)cc1,67%
17,Cc1ccc(Cc2c(C)nc3nc(SCC(=O)NCCCN4CCCCCC4)nn3c2C)cc1,16% (inactive)
18,Cc1ccc(Cc2c(C)nc3nc(SCC(=O)NC4CCC(NC(=O)CSc5nc6nc(C)c(Cc7ccc(C)cc7)c(C)n6n5)CC4)nn3c2C)cc1 (configuration not stated),92%
19,Cc1ccc(Cc2c(C)nc3nc(SCC(=O)NCC4CCN(C(=O)CSc5nc6nc(C)c(Cc7ccc(C)cc7)c(C)n6n5)CC4)nn3c2C)cc1,89%
20,Cc1ccc(Cc2c(C)nc3nc(SCc4ccc(Cl)cc4)nn3c2C)cc1,52%
21,Cc1ccc(Cc2c(C)nc3nc(SCC(=O)NCC[N+]4(C)CCOCC4)nn3c2C)cc1,46% (inactive)
22,Cc1ccc(Cc2c(C)nc3nc(SCC(=O)N4CCN(C)CC4)nn3c2C)cc1,37% (inactive)
23,Cc1ccc(Cc2c(C)nc3nc(SCC(=O)N4CCCC4)nn3c2C)cc1,87%
24,Cc1ccc(Cc2c(C)nc3nc(SCC(=O)NCC[N+]4(Cc5ccc(F)cc5)CCN(Cc5ccc(F)cc5)CC4)nn3c2C)cc1,< 50% (inactive)
25,Cc1nc2nc(SCC(=O)NCCCNC(=O)CSc3nc4nc(C)c(Cc5ccncc5)c(C)n4n3)nn2c(C)c1Cc1ccncc1,< 50% (inactive)
26,Cc1ccc(Cc2c(C)nc3nc(SCC(=O)N4CCN(Cc5ccc(Br)cc5)CC4)nn3c2C)cc1,43% (inactive)

row,SMILES,inhibition
1,Cc1cccc(Cc2c(C)nc3nc(SCC(=O)NCC(C)NC(=O)CSc4nc5nc(C)c(Cc6cccc(C)c6)c(C)n5n4)nn3c2C)c1 (configuration not stated),67%
2,CCCNC(=O)CSc1nc2nc(C)c(Cc3ccc(C)cc3)c(C)n2n1,38% (inactive)
3,Cc1ccc(Cc2c(C)nc3nc(SCC(=O)N4CCN(Cc5ccc(Cl)cc5)CC4)nn3c2C)cc1,44% (inactive)
4,CCN(CC)CCCNC(=O)CSc1nc2nc(C)c(Cc3ccc(C)cc3)c(C)n2n1,65%
5,Cc1ccc(Cc2c(C)nc3nc(SCC(=O)NCc4ccc(CNC(=O)CSc5nc6nc(C)c(Cc7ccc(C)cc7)c(C)n6n5)cc4)nn3c2C)cc1,89%
6,Cc1nc2nc(SCC(=O)NCCC3=CCCCC3)nn2c(C)c1Cc1ccc(Cl)cc1,30% (inactive)
7,Cc1ccc(Cc2c(C)nc3nc(SCC(=O)Nc4ccccc4NC(=O)CSc4nc5nc(C)c(Cc6ccc(C)cc6)c(C)n5n4)nn3c2C)cc1,80%
8,Cc1ccc(Cc2c(C)nc3nc(SCC(=O)NCC4CCCCN4C(=O)CSc4nc5nc(C)c(Cc6ccc(C)cc6)c(C)n5n4)nn3c2C)cc1 (configuration not stated),93%
9,CCN(CC)C(=O)CSc1nc2nc(C)c(Cc3ccc(C)cc3)c(C)n2n1,11% (inactive)
10,Cc1nc2nc(SCC(=O)NCCN3CCOCC3)nn2c(C)c1Cc1ccc(Br)cc1,< 50% (inactive)
11,Cc1cccc(Cc2c(C)nc3nc(SCC(=O)N4CCCCCC4)nn3c2C)c1,71%
12,Cc1ccc(Cc2c(C)nc3nc(SCC(=O)N[C@H]4CCCN(C(=O)CSc5nc6nc(C)c(Cc7ccc(C)cc7)c(C)n6n5)C4)nn3c2C)cc1,85%
13,Cc1ccc(Cc2c(C)nc3nc(SCC(=O)N4CCN(Cc5ccc(C)cc5)CC4)nn3c2C)cc1,14% (inactive)
14,Cc1ccc(Cc2c(C)nc3nc(SCC(=O)NCCN(C)C)nn3c2C)cc1,< 50% (inactive)
15,Cc1ccc(Cc2c(C)nc3nc(SCC(=O)NCCN4CCCNCC4)nn3c2C)cc1,< 50% (inactive)
16,Cc1nc2nc(SCC(=O)NCCN3CCOCC3)nn2c(C)c1Cc1ccncc1,-11% (inactive)
17,Cc1ccc(Cc2c(C)nc3nc(SCC(=O)NCCC4=CCCCC4)nn3c2C)cc1,22% (inactive)
18,Cc1ccc(Cc2c(C)nc3nc(SCC(=O)NCCCCCCNC(=O)CSc4nc5nc(C)c(Cc6ccc(C)cc6)c(C)n5n4)nn3c2C)cc1,88%
19,CCCNC(=O)CSc1nc2nc(C)c(Cc3cccc(C)c3)c(C)n2n1,33% (inactive)
20,Cc1ccc(Cc2c(C)nc3nc(SCC(=O)N4CCCN(C(=O)CSc5nc6nc(C)c(Cc7ccc(C)cc7)c(C)n6n5)CC4)nn3c2C)cc1,90%
21,Cc1ccc(Cc2c(C)nc3nc(SCC(=O)NCCN4CCCCCC4)nn3c2C)cc1,97% and 82%
22,Cc1ccc(Cc2c(C)nc3nc(SCC(=O)N4CCN(C(=O)CSc5nc6nc(C)c(Cc7ccc(C)cc7)c(C)n6n5)CC4)nn3c2C)cc1,87%
23,Cc1ccc(Cc2c(C)nc3nc(SCC(=O)N4CCSCC4)nn3c2C)cc1,63%
24,Cc1ccc(Cc2c(C)nc3nc(SCC(=O)NCCCNC(=O)CSc4nc5nc(C)c(Cc6ccc(C)cc6)c(C)n5n4)nn3c2C)cc1,96%
25,Cc1ccc(Cc2c(C)nc3nc(SCC(=O)NC4CCCCCCC4)nn3c2C)cc1,59%
26,Cc1ccc(Cc2c(C)nc3nc(SCC(=O)NC4CCCC(NC(=O)CSc5nc6nc(C)c(Cc7ccc(C)cc7)c(C)n6n5)C4)nn3c2C)cc1 (configuration not stated),98%

# The remaining lines, values ahead:
row,inhibition,SMILES
1,< 50% (inactive),Cc1ccc(Cc2c(C)nc3nc(SCC(=O)NCCN4CCCN(C(=O)c5ccc(F)cc5)CC4)nn3c2C)cc1
2,56%,Cc1ccc(Cc2c(C)nc3nc(SCC(=O)NCCN4CCCCC4)nn3c2C)cc1
3,< 50% (inactive),CC(=O)N1CCN(CCNC(=O)CSc2nc3nc(C)c(Cc4ccc(C)cc4)c(C)n3n2)CC1
4,< 50% (inactive),Cc1ccc(Cc2c(C)nc3nc(SCC(=O)NCCN4CCN(C(=O)C(C)C)CC4)nn3c2C)cc1
5,83%,Cc1ccc(Cc2c(C)nc3nc(SCC(=O)NCCN4CCCN(S(=O)(=O)c5ccccc5)CC4)nn3c2C)cc1
6,79%,Cc1ccc(Cc2c(C)nc3nc(SCC(=O)NCCN4CCSCC4)nn3c2C)cc1
7,66%,Cc1ccc(Cc2c(C)nc3nc(SCC(=O)NCCN4CCN(Cc5ccc(F)cc5)CC4)nn3c2C)cc1
8,< 50% (inactive),C#CCN1CCN(CCNC(=O)CSc2nc3nc(C)c(Cc4ccc(C)cc4)c(C)n3n2)CC1
9,< 50% (inactive),Cc1ccc(Cc2c(C)nc3nc(SCC(=O)NCCN4CCCN(C(=O)c5ccccc5)CC4)nn3c2C)cc1
10,40% (inactive),Cc1ccc(Cc2c(C)nc3nc(SCC(=O)NCCc4ccccc4)nn3c2C)cc1
11,< 50% (inactive),C=CCN1CCN(CCNC(=O)CSc2nc3nc(C)c(Cc4ccc(C)cc4)c(C)n3n2)CC1
12,62%,Cc1ccc(Cc2c(C)nc3nc(SCC(=O)NCCN4CCN(S(=O)(=O)c5ccccc5)CC4)nn3c2C)cc1
13,53%,Cc1ccc(Cc2c(C)nc3nc(SCC(=O)NCCN4CCCN(S(C)(=O)=O)CC4)nn3c2C)cc1
14,< 50% (inactive),CCCN1CCN(CCNC(=O)CSc2nc3nc(C)c(Cc4ccc(C)cc4)c(C)n3n2)CC1
15,44% (inactive),Cc1ccc(Cc2c(CCc3ccccc3)nc3nc(SCC(=O)NCCN4CCOCC4)nn3c2C)cc1
16,60%,Cc1ccc(Cc2c(C)nc3nc(SCC(=O)NCCN4CCOCC4)nn3c2C)cc1
17,87%,Cc1ccc(Cc2c(C)nc3nc(SCC(=O)NCCN4CCN(Cc5ccc(Cl)cc5)CC4)nn3c2C)cc1
18,< 50% (inactive),Cc1ccc(Cc2c(C)nc3nc(SCC(=O)NCCN4CCN(C(=O)c5ccccc5)CC4)nn3c2C)cc1
19,< 50% (inactive),Cc1ccc(Cc2c(C)nc3nc(SCC(=O)NCCN4CCCC4)nn3c2C)cc1
20,65%,Cc1ccc(Cc2c(C)nc3nc(SCC(=O)NCCN4CCN(CCc5ccccc5)CC4)nn3c2C)cc1
21,< 50% (inactive),Cc1ccc(Cc2c(C)nc3nc(SCC(=O)NCCN4CCN(C(=O)c5ccc(F)cc5)CC4)nn3c2C)cc1
22,< 50% (inactive),Cc1ccc(Cc2c(C)nc3nc(SCC(=O)NCCN4CCN(S(=O)(=O)c5ccc(C)cc5)CC4)nn3c2C)cc1
23,66%,Cc1ccc(Cc2c(C)nc3nc(SCC(=O)NCCN4CCN(Cc5ccccc5)CC4)nn3c2C)cc1
24,51%,Cc1ccc(Cc2c(C)nc3nc(SCC(=O)NCCN4CCNCC4)nn3c2C)cc1
25,41% (inactive),Cc1ccc(Cc2c(C)nc3nc(SCC(=O)N4CCN(CCc5ccccc5)CC4)nn3c2C)cc1
